Laboratory results reported in ChEMBL document CHEMBL4725360, “Optimization of Acetazolamide-Based Scaffold as Potent Inhibitors of Vancomycin-Resistant Enterococcus” (J Med Chem, 2020).
≈ marks a conversion by molar mass, not a printed value. Calls of active or inactive are those of the source. The rule behind the calls is not given here.

What was measured:
[1] = test system: Enterococcus faecium; assay: Antibacterial activity against Enterococcus faecium NR-31903 incubated for 18 to 20 hrs under aerobic condition by CLSI protocol based broth microdilution assay; assay type: functional; conditions: time hrs 18-20
How it was run: (§1)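 Broth microdilution per CLSI. Strains grown aerobically overnight on trypticase soy agar at 37 °C. Inoculum set to 0.5 McFarland, diluted in trypticase soy broth to about 5 × 10⁵ CFU/mL. Agents serially diluted, plates incubated aerobically at 37 °C for 18–20 h. MIC is the lowest concentration with no visible growth. Compound stocks 10 mg/mL in DMSO.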

[2] = test system: Enterococcus faecium; assay: Antibacterial activity against Enterococcus faecium NR-31914 incubated for 18 to 20 hrs under aerobic condition by CLSI protocol based broth microdilution assay; assay type: functional; conditions: time hrs 18-20; how it was run: as §1
[3] = test system: Enterococcus faecium; assay: Antibacterial activity against Enterococcus faecium NR-31972 incubated for 18 to 20 hrs under aerobic condition by CLSI protocol based broth microdilution assay; assay type: functional; conditions: time hrs 18-20; how it was run: as §1
[4] = test system: Enterococcus faecalis; assay: Antibacterial activity against Enterococcus faecalis HM-335 incubated for 18 to 20 hrs under aerobic condition by CLSI protocol based broth microdilution assay; assay type: functional; conditions: time hrs 18-20; how it was run: as §1
[5] = test system: Enterococcus faecium; assay: Antibacterial activity against Enterococcus faecium HM968 incubated for 18 to 20 hrs under aerobic condition by CLSI protocol based broth microdilution assay; assay type: functional; conditions: time hrs 18-20; how it was run: as §1
[6] = test system: Enterococcus faecium; assay: Antibacterial activity against Enterococcus faecium NR-32052 incubated for 18 to 20 hrs under aerobic condition by CLSI protocol based broth microdilution assay; assay type: functional; conditions: time hrs 18-20; how it was run: as §1
[7] = test system: Enterococcus faecium; assay: Antibacterial activity against Enterococcus faecium NR-31916 incubated for 18 to 20 hrs under aerobic condition by CLSI protocol based broth microdilution assay; assay type: functional; conditions: time hrs 18-20; how it was run: as §1
[8] = test system: Enterococcus faecium; assay: Antibacterial activity against Enterococcus faecium NR-31971 incubated for 18 to 20 hrs under aerobic condition by CLSI protocol based broth microdilution assay; assay type: functional; conditions: time hrs 18-20; how it was run: as §1
[9] = test system: Enterococcus faecium; assay: Bacteriostatic activity against Enterococcus faecium ATCC 700221 assessed as reduction in bacterial burden at 5 times MIC preincubated for 24 hrs followed by replating on soya agar plates and measured after 16 hrs by time-kill assay; assay type: functional, organism-based
How it was run: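 E. faecium ATCC 700221 overnight culture diluted in trypticase soy broth to 3.5 × 10⁶ CFU/mL. […] Samples taken at 2, 4, 6, 8, 12 and 24 h, diluted in PBS and plated on trypticase soy agar. Colonies counted after 16 h at 37 °C. Detection limit 100 CFU/mL. Two-way ANOVA with Dunnett's test.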

[10] = test system: Enterococcus faecium; assay: Antibacterial activity against Enterococcus faecium NR-32065 incubated for 18 to 20 hrs under aerobic condition by CLSI protocol based broth microdilution assay; assay type: functional; conditions: time hrs 18-20; how it was run: as §1
[11] = test system: Enterococcus faecium; assay: Antibacterial activity against Enterococcus faecium NR-28978 incubated for 18 to 20 hrs under aerobic condition by CLSI protocol based broth microdilution assay; assay type: functional; conditions: time hrs 18-20; how it was run: as §1
[12] = Cmax in ICR mouse at 10 mg/kg, po administered via gavage and measured after 30 mins by LC/MS/MS analysis; assay type: ADME, organism-based; set-up: route oral, dose 10 mg/kg, time 10-1440; conditions: in vivo, 0.5 h
How it was run: (§2)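 Male ICR mice, 10 mg/kg single oral gavage; n = 3 mice per time point, 8 time points from 10 to 1440 min. Plasma taken by cardiac puncture and mixed with buffer containing oxybutynin internal standard. Samples diluted with acetonitrile, then LC/MS/MS on C18 with acetonitrile/water–formic acid mobile phases in MRM mode. Concentration read off a standard curve.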

[13] = Apparent permeability across basolateral to apical side in human Caco2 cells; assay type: ADME, cell-based; conditions: caco-2
How it was run: (§3)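 Bi-directional Caco-2 monolayer permeability, run at Eurofins: donor at pH 6.5, receiver at pH 7.4, both A→B and B→A. Papp derived from receiver concentration at the end point, incubation time, monolayer area and mid-point donor concentration. Concentrations taken as peak areas.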

[14] = test system: Enterococcus faecium; assay: Inhibition of carbonic anhydrase in Enterococcus faecium ATCC 700221 assessed as antibacterial activity incubated for 18 to 20 hrs in presence of 5% CO2 by CLSI protocol based broth microdilution assay; conditions: time hrs 18-20
How it was run: (§4)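 CLSI broth microdilution: inoculum about 5 × 10⁵ CFU/mL in trypticase soy broth with serial dilutions of agents. Paired plates incubated at 37 °C for 18–20 h, one set in ambient air ("normal"), the other under 5% CO₂. MIC is the lowest concentration completely inhibiting visible growth.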

[15] = Plasma concentration in ICR mouse at 10 mg/kg, po administered via gavage and measured after 10 to 1440 mins by LC/MS/MS analysis; assay type: ADME, organism-based; conditions: in vivo, time 10-1440 min; how it was run: as §2
[16] = Apparent permeability across apical to basolateral side in human Caco2 cells; assay type: ADME, cell-based; conditions: caco-2; how it was run: as §3
[17] = Cytotoxicity against human Caco2 cells incubated for 2 hrs by MTS assay; assay type: cell-based; conditions: Caco-2 cells
How it was run: (§5)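 Caco-2 cells maintained in DMEM with 10% FBS, non-essential amino acids and penicillin-streptomycin at 37 °C, 5% CO₂. Compound exposure for 2 h in serum-free medium at several concentrations; DMSO-matched controls. Viability expressed relative to DMSO controls (mean ± SD), and CC₅₀ derived.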

[18] = test system: Enterococcus faecalis; assay: Antibacterial activity against Enterococcus faecalis HM-334 incubated for 18 to 20 hrs under aerobic condition by CLSI protocol based broth microdilution assay; assay type: functional; conditions: time hrs 18-20; how it was run: as §1
[19] = Half life in human liver microsomes after 60 mins; assay type: ADME, Microsome; conditions: 1 h
[20] = Metabolic stability in human liver microsomes assessed as compound remaining measured after 60 mins; assay type: ADME, Microsome; conditions: 1 h
How it was run: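 Human liver microsomes at 0.1 mg/mL, 37 °C. Percent parent remaining at 60 min, mean of 2 replicates.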

[21] = Drug excretion in ICR mouse at 10 mg/kg, po administered via gavage and measured after 1440 mins by LC/MS/MS analysis; assay type: ADME, organism-based; conditions: in vivo, read-out: Drug excretion
[22] = test system: Caco-2; assay: Cytotoxicity against human Caco2 cells at 128 ug/ml incubated for 2 hrs by MTS assay; assay type: cell-based; conditions: caco-2, 2 h, dose 128 µg/ml; how it was run: as §5
[23] = test system: Enterococcus faecalis; assay: Antibacterial activity against Enterococcus faecalis NR-31970 incubated for 18 to 20 hrs under aerobic condition by CLSI protocol based broth microdilution assay; assay type: functional, organism-based; conditions: time hrs 18-20; how it was run: as §1
[24] = Aqueous solubility of compound in pH 7.4 PBS measured at 24 hrs by HPLC analysis; assay type: physicochemical; conditions: buffer, pH 7.4, 24 h
How it was run: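 HPLC principal-peak area of the buffer sample compared with a 200 μM calibration standard in methanol/water 60/40.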

[25] = MRT in ICR mouse at 10 mg/kg, po administered via gavage and measured after 10 to 1440 mins by LC/MS/MS analysis; assay type: ADME, organism-based; conditions: in vivo, time 10-1440 min; how it was run: as §2
[26] = test system: Enterococcus faecium; assay: Inhibition of carbonic anhydrase in Enterococcus faecium ATCC 700221 assessed as antibacterial activity incubated for 18 to 20 hrs in presence of ambient air by CLSI protocol based broth microdilution assay; conditions: time hrs 18-20; how it was run: as §4
[27] = Tmax in ICR mouse at 10 mg/kg, po administered via gavage and measured after 10 to 1440 mins by LC/MS/MS analysis; assay type: ADME, organism-based; conditions: in vivo, time 10-1440 min; how it was run: as §2
[28] = test system: Enterococcus faecium; assay: Antibacterial activity against Enterococcus faecium HM965 incubated for 18 to 20 hrs under aerobic condition by CLSI protocol based broth microdilution assay; assay type: functional; conditions: time hrs 18-20; how it was run: as §1
[29] = Dose normalized AUC in ICR mouse at 10 mg/kg, po administered via gavage and measured after 10 to 1440 mins by LC/MS/MS analysis; assay type: ADME, organism-based; conditions: in vivo, time 10-1440 min; how it was run: as §2
[30] = test system: Enterococcus faecalis; assay: Antibacterial activity against Enterococcus faecalis NR-31975 incubated for 18 to 20 hrs under aerobic condition by CLSI protocol based broth microdilution assay; assay type: functional, organism-based; conditions: time hrs 18-20; how it was run: as §1
[31] = AUC(0 to infinity) in ICR mouse at 10 mg/kg, po administered via gavage and measured after 10 to 1440 mins by LC/MS/MS analysis; assay type: ADME, organism-based; set-up: route oral, dose 10 mg/kg, time 10-1440; conditions: in vivo; how it was run: as §2
[32] = test system: Enterococcus faecium; assay: Antibacterial activity against Enterococcus faecium ATCC 700221 by CLSI protocol based assay; assay type: functional; how it was run: as §1

| MIC [32] | Structure (SMILES) | MIC [1] | MIC [2] | MIC [3] | MIC [4] | MIC [5] | MIC [6] | MIC [7] | MIC [8] | Activity [9] | MIC [10] | MIC [11] | further results |
| --- | --- | --- | --- | --- | --- | --- | --- | --- | --- | --- | --- | --- | --- |
| – | CC(=O)NC[C@H]1CN(c2ccc(N3CCOCC3)c(F)c2)C(=O)O1 [LINEZOLID] | 1 µg/mL (≈ 2.96 µM) | 1 µg/mL (≈ 2.96 µM) | 0.5 µg/mL (≈ 1.48 µM) | 0.5 µg/mL (≈ 1.48 µM) | 0.5 µg/mL (≈ 1.48 µM) | 0.5 µg/mL (≈ 1.48 µM) | 1 µg/mL (≈ 2.96 µM) | 1 µg/mL (≈ 2.96 µM) | Active | 0.25 µg/mL (≈ 0.741 µM) | 1 µg/mL (≈ 2.96 µM) | – |
| – | NS(=O)(=O)c1nnc(NC(=O)CCC2CCCCC2)s1 | 0.015 µg/mL (≈ 0.0471 µM) | 0.03 µg/mL (≈ 0.0942 µM) | 0.015 µg/mL (≈ 0.0471 µM) | 0.03 µg/mL (≈ 0.0942 µM) | 0.03 µg/mL (≈ 0.0942 µM) | 0.015 µg/mL (≈ 0.0471 µM) | 0.03 µg/mL (≈ 0.0942 µM) | 0.007 µg/mL (≈ 0.022 µM) | Active | 0.015 µg/mL (≈ 0.0471 µM) | 0.06 µg/mL (≈ 0.188 µM) | Cmax [12]: 456 ng/mL; Papp [13]: 14.1 10^-6 cm/s; inhibition [14]: inactive; Cp [15]: 184 ng/mL; Papp [16]: 6.5 10^-6 cm/s; CC50 at 2 h [17]: > 128 µg/mL; MIC [18]: 0.007 µg/mL (≈ 0.022 µM); t1/2 [19]: 1.23 h; Stabilty [20]: 62%; dose excreted at 24 h [21]: 100%; Activity [22]: Non-Toxic; Activity [23]: Active; solubility [24]: 32.8 µM (≈ 10.4 µg/mL); MRT [25]: 1.35 h; inhibition [26]: Active; Tmax [27]: 0.5 h; MIC [28]: 0.007 µg/mL (≈ 0.022 µM); AUC/dose [29]: 56 kg·ng·h/mL/mg; Activity [30]: Active; AUC(0-inf) [31]: 562 ng·h/mL |
| 4 µg/mL (≈ 16.9 µM) | CC(=O)/N=c1/sc(S(N)(=O)=O)nn1C [METHAZOLAMIDE] | – | – | – | – | – | – | – | – | – | – | – | – |
| 1 µg/mL (≈ 3.87 µM) | CCOc1ccc2nc(S(N)(=O)=O)sc2c1 [ETHOXZOLAMIDE] | – | – | – | – | – | – | – | – | – | – | – | – |
